# Data published in ChEMBL document CHEMBL2086252, “Syntheses and evaluation of anticonvulsant activity of novel branched alkyl carbamates” (J Med Chem, 2012).
# The source made the active and inactive calls. The calls are words filed in the database; no cut-off is given here.
# Columns and labels:
# Mus musculus [1] = test: Anticonvulsant activity in albino CF1 mouse assessed as protection against subcutaneous metrazol-induced seizures at 30 mg/kg, ip after 0.5 hrs; type: functional, organism-based; parameters: dose 30 mg/kg
# Procedure, shortened: (§1)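 Mice dosed ip at 30, 100 or 300 mg/kg, then tested 0.5 h and 4 h after administration in the MES or scMet test. Protection was recorded as animals protected over animals tested. Neurotoxicity was recorded as motor impairment or sedation, as animals affected over animals tested.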
# Mus musculus [2] = test: Anticonvulsant activity in albino CF1 mouse assessed as protection against subcutaneous metrazol-induced seizures at 100 mg/kg, ip after 0.5 hrs; type: functional, organism-based; parameters: dose 100 mg/kg; procedure, shortened: as §1
# Mus musculus [3] = test: Anticonvulsant activity in albino CF1 mouse assessed as protection against subcutaneous metrazol-induced seizures at 300 mg/kg, ip after 0.5 hrs; type: functional, organism-based; parameters: dose 300 mg/kg; procedure, shortened: as §1
# Mus musculus [4] = test: Anticonvulsant activity in albino CF1 mouse assessed as protection against subcutaneous metrazol-induced seizures at 30 mg/kg, ip after 4 hrs; type: functional, organism-based; parameters: dose 30 mg/kg; procedure, shortened: as §1
# Mus musculus [5] = test: Anticonvulsant activity in albino CF1 mouse assessed as protection against subcutaneous metrazol-induced seizures at 100 mg/kg, ip after 4 hrs; type: functional, organism-based; parameters: dose 100 mg/kg; procedure, shortened: as §1
# Mus musculus [6] = test: Anticonvulsant activity in albino CF1 mouse assessed as protection against subcutaneous metrazol-induced seizures at 300 mg/kg, ip after 4 hrs; type: functional, organism-based; parameters: dose 300 mg/kg; procedure, shortened: as §1
# Mus musculus [7] = test: Anticonvulsant activity in albino CF1 mouse assessed as protection against maximal electroshock-induced seizures at 30 mg/kg, ip after 0.5 hrs; type: functional, organism-based; parameters: dose 30 mg/kg; procedure, shortened: as §1
# Mus musculus [8] = test: Anticonvulsant activity in albino CF1 mouse assessed as protection against maximal electroshock-induced seizures at 300 mg/kg, ip after 0.5 hrs; type: functional, organism-based; parameters: dose 300 mg/kg; procedure, shortened: as §1
# Mus musculus [9] = test: Anticonvulsant activity in albino CF1 mouse assessed as protection against maximal electroshock-induced seizures at 30 mg/kg, ip after 4 hrs; type: functional, organism-based; parameters: dose 30 mg/kg; procedure, shortened: as §1
# Mus musculus [10] = test: Anticonvulsant activity in albino CF1 mouse assessed as protection against maximal electroshock-induced seizures at 100 mg/kg, ip after 4 hrs; type: functional, organism-based; parameters: dose 100 mg/kg; procedure, shortened: as §1
# Mus musculus [11] = test: Anticonvulsant activity in albino CF1 mouse assessed as protection against maximal electroshock-induced seizures at 300 mg/kg, ip after 4 hrs; type: functional, organism-based; parameters: dose 300 mg/kg; procedure, shortened: as §1
# Mus musculus [12] = test: Neurotoxicity in albino CF1 mouse assessed as minimal motor impairment at 30 mg/kg, ip after 0.5 hrs by rotarod test; type: toxicity, organism-based; parameters: dose 30 mg/kg, route intraperitoneal; conditions: in vivo; procedure, shortened: as §1
# Mus musculus [13] = test: Neurotoxicity in albino CF1 mouse assessed as minimal motor impairment at 300 mg/kg, ip after 4 hrs by rotarod test; type: toxicity, organism-based; parameters: dose 300 mg/kg, route intraperitoneal; conditions: in vivo; procedure, shortened: as §1
# Rattus norvegicus [14] = test: Anticonvulsant activity in Sprague-Dawley albino rat assessed as protection against maximal electroshock-induced seizures at 30 mg/kg, po after 15 mins; type: functional, organism-based; parameters: dose 30 mg/kg
# Procedure, shortened: (§2)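 Rats dosed orally. Anti-MES protection was scored as animals protected over animals tested at each time after dosing. Neurotoxicity was scored as motor impairment or sedation, as animals affected over animals tested.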
# Rattus norvegicus [15] = test: Anticonvulsant activity in Sprague-Dawley albino rat assessed as protection against maximal electroshock-induced seizures at 30 mg/kg, po after 30 mins; type: functional, organism-based; parameters: dose 30 mg/kg; procedure, shortened: as §2
# Rattus norvegicus [16] = test: Anticonvulsant activity in Sprague-Dawley albino rat assessed as protection against maximal electroshock-induced seizures at 30 mg/kg, po after 1 hr; type: functional, organism-based; parameters: dose 30 mg/kg; procedure, shortened: as §2
# Rattus norvegicus [17] = test: Anticonvulsant activity in Sprague-Dawley albino rat assessed as protection against maximal electroshock-induced seizures at 30 mg/kg, po after 2 hrs; type: functional, organism-based; parameters: dose 30 mg/kg; procedure, shortened: as §2
# Rattus norvegicus [18] = test: Anticonvulsant activity in Sprague-Dawley albino rat assessed as protection against maximal electroshock-induced seizures at 30 mg/kg, po after 4 hrs; type: functional, organism-based; parameters: dose 30 mg/kg; procedure, shortened: as §2
# Rattus norvegicus [19] = test: Neurotoxicity in Sprague-Dawley albino rat assessed as minimal motor impairment at 30 mg/kg, po by rotarod test; type: toxicity, organism-based; parameters: dose 30 mg/kg, route oral; conditions: in vivo; procedure, shortened: as §2
# Rattus norvegicus [20] = test: Neurotoxicity in pilocarpine-induced status epilepticus Sprague-Dawley albino rat model assessed as minimal motor impairment at 100 mg/kg, ip after 0.25 hr by rotarod test; type: toxicity, organism-based; parameters: dose 100 mg/kg, route intraperitoneal; conditions: in vivo
# Rattus norvegicus [21] = test: Neurotoxicity in pilocarpine-induced status epilepticus Sprague-Dawley albino rat model assessed as minimal motor impairment at 300 mg/kg, ip after 0.25 hr by rotarod test; type: toxicity, organism-based; parameters: dose 300 mg/kg, route intraperitoneal; conditions: in vivo
# Procedure, shortened: (§3)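 Rat pilocarpine status epilepticus model: test carbamate given at 0 or 30 min after the first observed Racine stage 3 motor seizure, which marks SE onset. Neurotoxicity was scored within the same model.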
# Rattus norvegicus [22] = test: Neurotoxicity in pilocarpine-induced status epilepticus Sprague-Dawley albino rat model assessed as minimal motor impairment at 30 mg/kg, ip after 0.25 hr by rotarod test; type: toxicity, organism-based; parameters: dose 30 mg/kg, route intraperitoneal; conditions: in vivo; procedure, shortened: as §3
# Rattus norvegicus [23] = test: Neurotoxicity in pilocarpine-induced status epilepticus Sprague-Dawley albino rat model assessed as minimal motor impairment at 100 mg/kg, ip after 0.5 hrs by rotarod test; type: toxicity, organism-based; parameters: dose 100 mg/kg, route intraperitoneal; conditions: in vivo
# Rattus norvegicus [24] = test: Neurotoxicity in pilocarpine-induced status epilepticus Sprague-Dawley albino rat model assessed as minimal motor impairment at 300 mg/kg, ip after 0.5 hrs by rotarod test; type: toxicity, organism-based; parameters: dose 300 mg/kg, route intraperitoneal; conditions: in vivo; procedure, shortened: as §3
# Rattus norvegicus [25] = test: Neurotoxicity in pilocarpine-induced status epilepticus Sprague-Dawley albino rat model assessed as minimal motor impairment at 30 mg/kg, ip after 0.5 hrs by rotarod test; type: toxicity, organism-based; parameters: dose 30 mg/kg, route intraperitoneal; conditions: in vivo; procedure, shortened: as §3
# Rattus norvegicus [26] = test: Neurotoxicity in pilocarpine-induced status epilepticus Sprague-Dawley albino rat model assessed as minimal motor impairment at 100 mg/kg, ip after 1 hr by rotarod test; type: toxicity, organism-based; parameters: dose 100 mg/kg, route intraperitoneal; conditions: in vivo
# Rattus norvegicus [27] = test: Neurotoxicity in pilocarpine-induced status epilepticus Sprague-Dawley albino rat model assessed as minimal motor impairment at 300 mg/kg, ip after 1 hr by rotarod test; type: toxicity, organism-based; parameters: dose 300 mg/kg, route intraperitoneal; conditions: in vivo; procedure, shortened: as §3
# Rattus norvegicus [28] = test: Neurotoxicity in pilocarpine-induced status epilepticus Sprague-Dawley albino rat model assessed as minimal motor impairment at 30 mg/kg, ip after 1 hr by rotarod test; type: toxicity, organism-based; parameters: dose 30 mg/kg, route intraperitoneal; conditions: in vivo; procedure, shortened: as §3
# Rattus norvegicus [29] = test: Neurotoxicity in pilocarpine-induced status epilepticus Sprague-Dawley albino rat model assessed as minimal motor impairment at 100 mg/kg, ip after 2 hrs by rotarod test; type: toxicity, organism-based; parameters: dose 100 mg/kg, route intraperitoneal; conditions: in vivo
# Rattus norvegicus [30] = test: Neurotoxicity in pilocarpine-induced status epilepticus Sprague-Dawley albino rat model assessed as minimal motor impairment at 300 mg/kg, ip after 2 hrs by rotarod test; type: toxicity, organism-based; parameters: dose 300 mg/kg, route intraperitoneal; conditions: in vivo; procedure, shortened: as §3
# Rattus norvegicus [31] = test: Neurotoxicity in pilocarpine-induced status epilepticus Sprague-Dawley albino rat model assessed as minimal motor impairment at 30 mg/kg, ip after 2 hrs by rotarod test; type: toxicity, organism-based; parameters: dose 30 mg/kg, route intraperitoneal; conditions: in vivo; procedure, shortened: as §3
# Rattus norvegicus [32] = test: Neurotoxicity in pilocarpine-induced status epilepticus Sprague-Dawley albino rat model assessed as minimal motor impairment at 100 mg/kg, ip after 4 hrs by rotarod test; type: toxicity, organism-based; parameters: dose 100 mg/kg, route intraperitoneal; conditions: in vivo
# Rattus norvegicus [33] = test: Neurotoxicity in pilocarpine-induced status epilepticus Sprague-Dawley albino rat model assessed as minimal motor impairment at 300 mg/kg, ip after 4 hrs by rotarod test; type: toxicity, organism-based; parameters: dose 300 mg/kg, route intraperitoneal; conditions: in vivo; procedure, shortened: as §3
# Rattus norvegicus [34] = test: Neurotoxicity in pilocarpine-induced status epilepticus Sprague-Dawley albino rat model assessed as minimal motor impairment at 30 mg/kg, ip after 4 hrs by rotarod test; type: toxicity, organism-based; parameters: dose 30 mg/kg, route intraperitoneal; conditions: in vivo; procedure, shortened: as §3
smiles,measurement,setting,value
CCCC(CCC)COC(=O)NC,Activity,Mus musculus [1],inactive
same,Activity,Mus musculus [2],inactive
same,Activity,Mus musculus [3],Active
same,Activity,Mus musculus [4],inactive
same,Activity,Mus musculus [5],inactive
same,Activity,Mus musculus [6],inactive
same,Activity,Mus musculus [7],inactive
same,Activity,Mus musculus [8],Active
same,Activity,Mus musculus [9],inactive
same,Activity,Mus musculus [10],inactive
same,Activity,Mus musculus [11],Active
same,Activity,Mus musculus [12],Non-toxic
same,Activity,Mus musculus [13],Non-toxic
same,Activity,Rattus norvegicus [14],inactive
same,Activity,Rattus norvegicus [15],inactive
same,Activity,Rattus norvegicus [16],inactive
same,Activity,Rattus norvegicus [17],inactive
same,Activity,Rattus norvegicus [18],inactive
same,Activity,Rattus norvegicus [19],Non-toxic
same,Activity,Rattus norvegicus [20],Toxic
same,Activity,Rattus norvegicus [21],Toxic
same,Activity,Rattus norvegicus [22],Non-toxic
same,Activity,Rattus norvegicus [23],Toxic
same,Activity,Rattus norvegicus [24],Toxic
same,Activity,Rattus norvegicus [25],Non-toxic
same,Activity,Rattus norvegicus [26],Toxic
same,Activity,Rattus norvegicus [27],Toxic
same,Activity,Rattus norvegicus [28],Non-toxic
same,Activity,Rattus norvegicus [29],Non-toxic
same,Activity,Rattus norvegicus [30],Toxic
same,Activity,Rattus norvegicus [31],Non-toxic
same,Activity,Rattus norvegicus [32],Non-toxic
same,Activity,Rattus norvegicus [33],Toxic
same,Activity,Rattus norvegicus [34],Non-toxic
